Results: ChEMBL document CHEMBL1134439, “Radioiodinated styrylbenzenes and thioflavins as probes for amyloid aggregates” (J Med Chem, 2001)

Columns and labels:
[1] = target: T1, Amyloid-beta precursor protein (Homo sapiens, UniProt P05067); assay: Inhibition constant of compound on ligand binding to aggregates of Amyloid beta was measured by comparing with [125I]TZDM
Procedure, shortened: (§1)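 Aβ(1-40) or Aβ(1-42) peptide pre-aggregated at 0.5 or 0.25 mg/mL respectively in pH 7.4 buffer (10 mM sodium phosphate, 1 mM EDTA), 37 °C for 36-42 h with shaking. Fibrils (10-50 nM final) incubated with ¹²⁵I radioligand in 10% EtOH, 3 h at room temperature. Bound ligand separated by GF/B filtration and γ-counted. Ki from nonlinear regression. Three independent experiments, each in duplicate, mean ± SEM.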

[2] = target: T1, Amyloid-beta precursor protein; assay: Inhibition constant of compound on ligand binding to aggregates of Amyloid beta was measured by comparing with [125I]IMSB; procedure, shortened: as §1
[3] = target: T1, Amyloid-beta precursor protein; assay: Inhibition constant for amyloid beta compared to [125I]TZDM
Procedure, shortened: (§2)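 Aβ(1-40) or Aβ(1-42) aggregated at 0.5 or 0.25 mg/mL respectively in pH 7.4 buffer (10 mM sodium phosphate, 1 mM EDTA), 37 °C, 36-42 h with shaking. Competition against ¹²⁵I radioligand with fibrils 10-50 nM (final), 10% EtOH, 1 mL. Incubation 3 h room temperature. Bound ligand collected by GF/B filtration, γ-counted. Ki by nonlinear regression. Mean ± SEM, three experiments in duplicate.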

[4] = target: T1, Amyloid-beta precursor protein; assay: Inhibition constant for aggregates of amyloid beta compared to [125I]IMSB; procedure, shortened: as §2
Mus musculus [5] = assay: Biodistribution was measured in mice heart 6 hours after intravenous injection of [125I]-labeled styrylbenzene.; type: ADME, organism-based; conditions: in vivo
Procedure, shortened: (§3)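 ICR mice (2-3 months old, 20-30 g) under ether anesthesia received 5-10 µCi ¹²⁵I tracer in 0.15 mL saline by tail-vein injection. Animals were killed by cardiac excision at set times post-injection. Organs were removed, weighed and γ-counted. Values are % dose per organ against diluted injectate aliquots, taking blood and muscle as 7% and 40% of body weight. Mean of 3-4 mice ± SD.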

Mus musculus [6] = assay: Biodistribution was measured in mice heart 60 minutes after intravenous injection of [125I]-labeled styrylbenzene.; type: ADME, organism-based; conditions: in vivo, 1 h; procedure, shortened: as §3
Mus musculus [7] = assay: Biodistribution was measured in mice kidney 2 minutes after intravenous injection of [125I]-labeled styrylbenzene.; type: ADME, organism-based; conditions: in vivo; procedure, shortened: as §3
Mus musculus [8] = assay: Biodistribution was measured in mice kidney 24 hours after intravenous injection of [125I]-labeled styrylbenzene.; type: ADME, organism-based; conditions: in vivo; procedure, shortened: as §3
Mus musculus [9] = assay: Biodistribution was measured in mice kidney 30 minutes after intravenous injection of [125I]-labeled styrylbenzene.; type: ADME, organism-based; conditions: in vivo, 0.5 h; procedure, shortened: as §3
Mus musculus [10] = assay: Biodistribution was measured in mice kidney 6 hours after intravenous injection of [125I]-labeled styrylbenzene.; type: ADME, organism-based; conditions: in vivo; procedure, shortened: as §3
Mus musculus [11] = assay: Biodistribution was measured in mice kidney 60 minutes after intravenous injection of [125I]-labeled styrylbenzene.; type: ADME, organism-based; conditions: in vivo, 1 h; procedure, shortened: as §3
Mus musculus [12] = assay: Biodistribution was measured in mice liver 2 minutes after intravenous injection of [125I]-labeled styrylbenzene.; type: ADME, organism-based; conditions: in vivo; procedure, shortened: as §3
Mus musculus [13] = assay: Biodistribution was measured in mice liver 24 hours after intravenous injection of [125I]-labeled styrylbenzene.; type: ADME, organism-based; conditions: in vivo; procedure, shortened: as §3
Mus musculus [14] = assay: Biodistribution was measured in mice liver 30 minutes after intravenous injection of [125I]-labeled styrylbenzene.; type: ADME, organism-based; conditions: in vivo, 0.5 h; procedure, shortened: as §3
Mus musculus [15] = assay: Biodistribution was measured in mice liver 60 minutes after intravenous injection of [125I]-labeled styrylbenzene.; type: ADME, organism-based; conditions: in vivo, 1 h; procedure, shortened: as §3
Mus musculus [16] = assay: Biodistribution was measured in mice muscle 30 minutes after intravenous injection of [125I]-labeled styrylbenzene.; type: ADME, organism-based, Muscle tissue; conditions: in vivo, 0.5 h; procedure, shortened: as §3
Mus musculus [17] = assay: Biodistribution was measured in mice muscle 6 hours after intravenous injection of [125I]-labeled styrylbenzene.; type: ADME, organism-based, Muscle tissue; conditions: in vivo; procedure, shortened: as §3
Mus musculus [18] = assay: Biodistribution was measured in mice muscle 60 minutes after intravenous injection of [125I]-labeled styrylbenzene.; type: ADME, organism-based, Muscle tissue; conditions: in vivo, 1 h; procedure, shortened: as §3
Mus musculus [19] = assay: Biodistribution was measured in mice skin 2 minutes after intravenous injection of [125I]-labeled styrylbenzene.; type: ADME, organism-based, Zone of skin; conditions: in vivo; procedure, shortened: as §3
Mus musculus [20] = assay: Biodistribution was measured in mice skin 24 hours after intravenous injection of [125I]-labeled styrylbenzene.; type: ADME, organism-based, Zone of skin; conditions: in vivo; procedure, shortened: as §3
Mus musculus [21] = assay: Biodistribution was measured in mice skin 30 minutes after intravenous injection of [125I]-labeled styrylbenzene.; type: ADME, organism-based, Zone of skin; conditions: in vivo, 0.5 h; procedure, shortened: as §3
Mus musculus [22] = assay: Biodistribution was measured in mice skin 6 hours after intravenous injection of [125I]-labeled styrylbenzene.; type: ADME, organism-based, Zone of skin; conditions: in vivo; procedure, shortened: as §3
Mus musculus [23] = assay: Biodistribution was measured in mice skin 60 minutes after intravenous injection of [125I]-labeled styrylbenzene.; type: ADME, organism-based, Zone of skin; conditions: in vivo, 1 h; procedure, shortened: as §3
Mus musculus [24] = assay: Biodistribution was measured in mice spleen 2 minutes after intravenous injection of [125I]-labeled styrylbenzene.; type: ADME, organism-based; conditions: in vivo; procedure, shortened: as §3
Mus musculus [25] = assay: Biodistribution was measured in mice spleen 24 hours after intravenous injection of [125I]-labeled styrylbenzene.; type: ADME, organism-based; conditions: in vivo
Mus musculus [26] = assay: Biodistribution was measured in mice spleen 30 minutes after intravenous injection of [125I]-labeled styrylbenzene.; type: ADME, organism-based; conditions: in vivo, 0.5 h
Procedure, shortened: (§4)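 ICR mice (2-3 months old, 20-30 g) under ether anesthesia; 0.15 mL saline containing 5-10 µCi ¹²⁵I tracer injected into tail vein. Sacrifice by cardiac excision at set times; organs removed, weighed, γ-counted. Expressed as % dose per organ versus diluted aliquots of injectate. Mean of three or four mice ± SD.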

Mus musculus [27] = assay: Biodistribution was measured in mice spleen 60 minutes after intravenous injection of [125I]-labeled styrylbenzene.; type: ADME, organism-based; conditions: in vivo, 1 h; procedure, shortened: as §4
Mus musculus [28] = assay: Biodistribution was measured in mice blood 2 minutes after intravenous injection of [125I]-labeled styrylbenzene.; type: ADME, organism-based; conditions: in vivo; procedure, shortened: as §3
Mus musculus [29] = assay: Biodistribution was measured in mice blood 24 hours after intravenous injection of [125I]-labeled styrylbenzene.; type: ADME, organism-based; conditions: in vivo; procedure, shortened: as §3
Mus musculus [30] = assay: Biodistribution was measured in mice blood 30 minutes after intravenous injection of [125I]-labeled styrylbenzene.; type: ADME, organism-based; conditions: in vivo, 0.5 h; procedure, shortened: as §3
Mus musculus [31] = assay: Biodistribution was measured in mice lung 2 minutes after intravenous injection of [125I]-labeled styrylbenzene.; type: ADME, organism-based; conditions: in vivo; procedure, shortened: as §3
Mus musculus [32] = assay: Biodistribution was measured in mice lung 24 hours after intravenous injection of [125I]-labeled styrylbenzene.; type: ADME, organism-based; conditions: in vivo, in the assay text read “thioflavin” for “styrylbenzene”; procedure, shortened: as §3
Mus musculus [33] = assay: Biodistribution was measured in mice lung 30 minutes after intravenous injection of [125I]-labeled styrylbenzene.; type: ADME, organism-based; conditions: in vivo, 0.5 h; procedure, shortened: as §3
Mus musculus [34] = assay: Biodistribution was measured in mice lung 6 hours after intravenous injection of [125I]-labeled styrylbenzene.; type: ADME, organism-based; conditions: in vivo, in the assay text read “thioflavin” for “styrylbenzene”; procedure, shortened: as §3
Mus musculus [35] = assay: Biodistribution was measured in mice lung 60 minutes after intravenous injection of [125I]-labeled styrylbenzene.; type: ADME, organism-based; conditions: in vivo, 1 h; procedure, shortened: as §3
Mus musculus [36] = assay: Biodistribution was measured in mice muscle 2 minutes after intravenous injection of [125I]-labeled styrylbenzene.; type: ADME, organism-based, Muscle tissue; conditions: in vivo, in the assay text read “thioflavin” for “styrylbenzene”; procedure, shortened: as §3
Mus musculus [37] = assay: Biodistribution was measured in mice muscle 24 hours after intravenous injection of [125I]-labeled styrylbenzene.; type: ADME, organism-based, Muscle tissue; conditions: in vivo; procedure, shortened: as §3
Mus musculus [38] = assay: Biodistribution was measured in mice brain 6 hours after intravenous injection of [125I]-labeled styrylbenzene; type: ADME, organism-based; conditions: in vivo; procedure, shortened: as §3
Mus musculus [39] = assay: Biodistribution was measured in mice brain 60 minutes after intravenous injection of [125I]-labeled styrylbenzene; type: ADME, organism-based; conditions: in vivo, 1 h; procedure, shortened: as §3
Mus musculus [40] = assay: Biodistribution was measured in mice heart 2 minutes after intravenous injection of [125I]-labeled styrylbenzene.; type: ADME, organism-based; conditions: in vivo; procedure, shortened: as §3
Mus musculus [41] = assay: Biodistribution was measured in mice heart 24 hours after intravenous injection of [125I]-labeled styrylbenzene.; type: ADME, organism-based; conditions: in vivo; procedure, shortened: as §3
Mus musculus [42] = assay: Biodistribution was measured in mice heart 30 minutes after intravenous injection of [125I]-labeled styrylbenzene.; type: ADME, organism-based; conditions: in vivo, 0.5 h; procedure, shortened: as §3
Mus musculus [43] = assay: Biodistribution was measured in mice blood 6 hours after intravenous injection of [125I]-labeled styrylbenzene.; type: ADME, organism-based; conditions: in vivo; procedure, shortened: as §3
Mus musculus [44] = assay: Biodistribution was measured in mice blood 60 minutes after intravenous injection of [125I]-labeled styrylbenzene.; type: ADME, organism-based; conditions: in vivo, 1 h; procedure, shortened: as §3
Mus musculus [45] = assay: Biodistribution was measured in mice brain 2 minutes after intravenous injection of [125I]-labeled styrylbenzene; type: ADME, organism-based; conditions: in vivo, in the assay text read “thioflavin” for “styrylbenzene”; procedure, shortened: as §3
Mus musculus [46] = assay: Biodistribution was measured in mice brain 24 hours after intravenous injection of [125I]-labeled styrylbenzene; type: ADME, organism-based; conditions: in vivo, in the assay text read “thioflavin” for “styrylbenzene”; procedure, shortened: as §3
Mus musculus [47] = assay: Biodistribution was measured in mice brain 30 minutes after intravenous injection of [125I]-labeled styrylbenzene; type: ADME, organism-based; conditions: in vivo, 0.5 h; procedure, shortened: as §3
Mus musculus [48] = assay: Biodistribution was measured in mice liver 6 hours after intravenous injection of [125I]-labeled styrylbenzene.; type: ADME, organism-based; conditions: in vivo, in the assay text read “thioflavin” for “styrylbenzene”; procedure, shortened: as §3
Mus musculus [49] = assay: Biodistribution was measured in mice spleen 6 hours after intravenous injection of [125I]-labeled thioflavin.; conditions: in vivo

T1 sequence (P05067 whole entry): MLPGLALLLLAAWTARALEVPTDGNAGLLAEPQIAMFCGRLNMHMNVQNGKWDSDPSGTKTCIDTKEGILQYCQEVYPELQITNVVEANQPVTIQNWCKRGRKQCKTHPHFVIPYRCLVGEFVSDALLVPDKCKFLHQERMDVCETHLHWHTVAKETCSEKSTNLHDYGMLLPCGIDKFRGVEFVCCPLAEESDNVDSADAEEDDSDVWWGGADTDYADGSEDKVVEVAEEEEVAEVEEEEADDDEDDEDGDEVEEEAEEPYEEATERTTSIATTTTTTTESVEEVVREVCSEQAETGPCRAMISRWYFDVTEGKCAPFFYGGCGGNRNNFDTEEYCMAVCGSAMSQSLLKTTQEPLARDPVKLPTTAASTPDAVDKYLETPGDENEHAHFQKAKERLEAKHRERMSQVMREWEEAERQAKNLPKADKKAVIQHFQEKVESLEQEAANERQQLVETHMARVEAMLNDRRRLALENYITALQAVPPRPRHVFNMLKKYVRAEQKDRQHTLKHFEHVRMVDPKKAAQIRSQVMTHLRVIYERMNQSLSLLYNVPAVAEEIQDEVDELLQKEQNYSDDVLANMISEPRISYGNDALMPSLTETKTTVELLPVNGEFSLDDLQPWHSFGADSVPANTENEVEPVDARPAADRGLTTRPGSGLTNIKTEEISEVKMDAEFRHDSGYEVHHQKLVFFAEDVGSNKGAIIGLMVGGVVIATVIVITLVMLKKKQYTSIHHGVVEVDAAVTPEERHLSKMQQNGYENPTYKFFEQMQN

O=C(O)c1cc(/N=N/c2ccc(-c3ccc(/N=N/c4ccc(O)c(C(=O)O)c4)cc3)cc2)ccc1O [CHRYSAMINE G]
Ki [1]: > 2000 nM
Ki [2]: 0.4 nM
Ki [3]: > 1000 nM
Ki [4]: 0.14 nM

CN1CCN(c2ccc(-c3nc4ccc(I)cc4s3)cc2)CC1
Dose/organ (Mus musculus [5]): 0.22%
Dose/organ (Mus musculus [6]): 0.66%
Dose/organ (Mus musculus [7]): 6.46%
Dose/organ (Mus musculus [8]): 1.15%
Dose/organ (Mus musculus [9]): 8.06%
Dose/organ (Mus musculus [10]): 3.62%
Dose/organ (Mus musculus [11]): 7.99%
Dose/organ (Mus musculus [12]): 28.84%
Dose/organ (Mus musculus [13]): 3.05%
Dose/organ (Mus musculus [14]): 21.22%
Dose/organ (Mus musculus [15]): 17.2%
Dose/organ (Mus musculus [16]): 18.82%
Dose/organ (Mus musculus [17]): 6.65%
Dose/organ (Mus musculus [18]): 19.46%
Dose/organ (Mus musculus [19]): 4.06%
Dose/organ (Mus musculus [20]): 1.64%
Dose/organ (Mus musculus [21]): 6.07%
Dose/organ (Mus musculus [22]): 3.17%
Dose/organ (Mus musculus [23]): 5.63%
Dose/organ (Mus musculus [24]): 0.89%
Dose/organ (Mus musculus [25]): 0.08%
Dose/organ (Mus musculus [26]): 0.87%
Dose/organ (Mus musculus [27]): 0.6%
Dose/organ (Mus musculus [28]): 8.02%
Dose/organ (Mus musculus [29]): 0.41%
Dose/organ (Mus musculus [30]): 5.15%
Dose/organ (Mus musculus [31]): 12.8%
Dose/organ (Mus musculus [32]): 0.44%
Dose/organ (Mus musculus [33]): 4.14%
Dose/organ (Mus musculus [34]): 1.15%
Dose/organ (Mus musculus [35]): 3.38%
Dose/organ (Mus musculus [36]): 13.24%
Dose/organ (Mus musculus [37]): 2.44%
Dose/organ (Mus musculus [38]): 1.08%
Dose/organ (Mus musculus [39]): 1.89%
Dose/organ (Mus musculus [40]): 2.19%
Dose/organ (Mus musculus [41]): 0.08%
Dose/organ (Mus musculus [42]): 0.69%
Dose/organ (Mus musculus [43]): 1.49%
Dose/organ (Mus musculus [44]): 4.16%
Dose/organ (Mus musculus [45]): 1.5%
Dose/organ (Mus musculus [46]): 0.91%
Dose/organ (Mus musculus [47]): 1.59%
Ki [4]: > 2000 nM
Dose/organ (Mus musculus [48]): 5.79%
Dose/organ (Mus musculus [49]): 0.22%
